Measurements: ChEMBL document CHEMBL2062524, “Synthesis, cytotoxicity of new 4-arylidene curcumin analogues and their multi-functions in inhibition of both NF-κB and Akt signalling” (Eur J Med Chem, 2012)

Columns and labels:
A549 = assay: Antiproliferative activity against human A549 cells after 48 hrs by SRB assay; format: functional, cell-based; conditions: A549, 48 h
In short: (§1)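 SRB assay on cells in RPMI-1640 with 2 mM glutamine, 10% FBS and penicillin/streptomycin at 37 °C and 5% CO2. Seeded at 5000 cells/well and grown 24 h, then compounds added in triplicate (DMSO 0.5% final) for 48 h. Fixed with TCA at 4 °C for 1 h, stained with SRB, dye dissolved in 10 mM Tris pH 10.4, OD read at 515 nm. IC50 from nonlinear dose-response fit; experiments run at least twice.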

[1] = Antiproliferative activity against human CNE2 cells after 48 hrs by SRB assay; format: functional, cell-based; conditions: CNE-2, 48 h; in short: as §1
SW480 = assay: Antiproliferative activity against human SW480 cells after 48 hrs by SRB assay; format: functional, cell-based; conditions: SW480, 48 h; in short: as §1
MCF7 = assay: Antiproliferative activity against human MCF7 cells after 48 hrs by SRB assay; format: functional, cell-based; conditions: MCF7, 48 h; in short: as §1
HepG2 = assay: Antiproliferative activity against human HepG2 cells after 48 hrs by SRB assay; format: functional, cell-based; conditions: HepG2, 48 h; in short: as §1
[2] = Inhibition of TNFalpha-induced NF-kappaB translocation in human A549 cells incubated at 37 degC for 30 mins by high content analysis based immunofluorescence assay; format: cell-based; conditions: A549, 0.5 h
In short: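 A549 cells at 2000/well grown 24 h, then compound added in duplicate (DMSO 0.5% final) for 30 min at 37 °C. Stimulated with TNFα at 10 ng/mL final for 30 min, then fixed with 4% paraformaldehyde and permeabilized with Triton X-100. Stained with anti-p65 and DyLight 488 secondary plus Hoechst, imaged on ArrayScan. Nuclear minus cytoplasmic intensity, background-subtracted, given as % of TNFα-only control. IC50 from this; repeated at least twice.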

[3] = biological target: T1, RAC-alpha serine/threonine-protein kinase (Homo sapiens, UniProt P31749); assay: Inhibition of AKT1 by AKT1/PKBalpha KinEASE FP fluorescein green assay
In short: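 Kinase reaction with Akt1 enzyme (amount giving 70% activity) and STK Substrate 3 (10 µM final) in 50 mM HEPES pH 7.2, 0.01% BSA, 5 mM MgCl2, 1 mM DTT, preincubated with compound 10 min at 25 °C. ATP (100 µM final) starts reaction, run 1 h at 25 °C. Stopped with phospho-STK tracer plus antibody, 6 h, then FP read (ex 470/em 530 nm). IC50 by nonlinear fit; triplicates, repeated twice.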

[4] = biological target: T1, RAC-alpha serine/threonine-protein kinase; assay: Inhibition of AKT1-mediated GSK3beta phosphorylation in human A549 cells incubated for 12 hrs by Western blot; format: cell-based
In short: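 A549 cells grown to 70% confluence, exposed 12 h to compound at 0.125–1.0 µM. Lysed in NP-40 buffer with protease inhibitors, then equal protein run on 10% SDS-PAGE and transferred to PVDF. Probed with anti-phospho-GSK3β (S9) at 1:1000 overnight at 4 °C, then HRP secondary at 1:5000.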

T1 sequence (P31749 whole entry): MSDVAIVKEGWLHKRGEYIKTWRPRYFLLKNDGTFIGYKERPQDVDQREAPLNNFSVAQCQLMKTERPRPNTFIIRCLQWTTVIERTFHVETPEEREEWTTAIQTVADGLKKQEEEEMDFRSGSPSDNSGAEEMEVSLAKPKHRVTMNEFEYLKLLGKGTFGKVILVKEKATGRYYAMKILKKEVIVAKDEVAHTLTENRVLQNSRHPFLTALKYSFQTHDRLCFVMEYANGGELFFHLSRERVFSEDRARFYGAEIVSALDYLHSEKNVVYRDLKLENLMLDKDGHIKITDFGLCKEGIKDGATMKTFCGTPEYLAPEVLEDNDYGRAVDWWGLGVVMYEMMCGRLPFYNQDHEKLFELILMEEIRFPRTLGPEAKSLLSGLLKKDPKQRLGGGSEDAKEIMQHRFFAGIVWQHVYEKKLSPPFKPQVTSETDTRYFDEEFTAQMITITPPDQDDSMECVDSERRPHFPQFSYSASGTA

| SMILES | IC50 (A549) [nM] | IC50 (SW480) [nM] | IC50 (MCF7) [nM] | IC50 (HepG2) [nM] | IC50 [2] [nM] | IC50 [3] [nM] | inhibition [4] | IC50 [1] [nM] |
| --- | --- | --- | --- | --- | --- | --- | --- | --- |
| COc1cccc(/C=C/C(=O)C(=Cc2ccc(O)c(F)c2)C(=O)/C=C/c2cccc(OC)c2OC)c1OC | 200 | 330 | 300 | 220 | 5250 |  |  | 260 |
| COc1ccc(/C=C/C(=O)C(=Cc2cc(Br)c(O)c(OC)c2)C(=O)/C=C/c2ccc(OC)cc2OC)c(OC)c1 | 1090 | 1480 | 2600 | 1190 | > 50000 |  |  | 1780 |
| COc1cc(OC)c(C=C(C(=O)/C=C/c2cccc(OC)c2OC)C(=O)/C=C/c2cccc(OC)c2OC)c(OC)c1 | 630 | 840 | 720 | 300 | > 50000 |  |  | 630 |
| COc1cc(/C=C/C(=O)CC(=O)/C=C/c2ccc(O)c(OC)c2)ccc1O [CURCUMIN] | 11600 | 10200 | 15700 | 20700 | 21400 |  |  | 5760 |
| COc1cc(C=C(C(=O)/C=C/c2cccc(OC)c2OC)C(=O)/C=C/c2cccc(OC)c2OC)cc(OC)c1O | 240 | 420 | 460 | 210 | 2620 |  |  | 300 |
| COc1cc(C=C(C(=O)/C=C/c2cccc(OC)c2OC)C(=O)/C=C/c2cccc(OC)c2OC)ccc1O | 130 | 430 | 480 | 200 | 1710 | 810 | Dose-dependent effect | 280 |
| COc1ccc(C=C(C(=O)/C=C/c2cccc(OC)c2OC)C(=O)/C=C/c2cccc(OC)c2OC)cc1OC | 170 | 410 | 560 | 200 | 1670 |  |  | 280 |
| COc1ccc(/C=C/C(=O)C(=Cc2ccc(O)c(OC)c2)C(=O)/C=C/c2ccc(OC)cc2OC)c(OC)c1 | 590 | 1520 | 2140 | 510 | 10400 |  |  | 970 |
| COc1cc(OC)c(/C=C/C(=O)C(=Cc2ccc(O)c(OC)c2)C(=O)/C=C/c2c(OC)cc(OC)cc2OC)c(OC)c1 | 580 | 1490 | 1880 | 670 | > 50000 |  |  | 1350 |
| COc1cc(OC)c(/C=C/C(=O)C(=Cc2cc(OC)c(O)c(OC)c2)C(=O)/C=C/c2c(OC)cc(OC)cc2OC)c(OC)c1 | 340 | 980 | 1030 | 510 | > 50000 |  |  | 680 |
| COc1ccc(/C=C/C(=O)C(=Cc2ccc(O)c(F)c2)C(=O)/C=C/c2ccc(OC)cc2OC)c(OC)c1 | 2070 | 3350 | 5450 | 1760 | 23000 |  |  | 2830 |
| COc1ccc(C=C(C(=O)/C=C/c2cccc(OC)c2OC)C(=O)/C=C/c2cccc(OC)c2OC)cc1O | 270 | 320 | 310 | 270 | 1260 |  |  | 220 |
| COc1cc(OC)c(/C=C/C(=O)/C=C(O)/C=C/c2c(OC)cc(OC)cc2OC)c(OC)c1 | > 50000 | > 50000 | > 50000 | 16500 | > 50000 |  |  | > 50000 |
| COc1ccc(OC)c(/C=C/C(=O)C(=Cc2ccc(O)c(OC)c2)C(=O)/C=C/c2cc(OC)ccc2OC)c1 | 190 | 410 | 400 | 340 | 2650 |  |  | 340 |
| COc1cc(C=C(C(=O)/C=C/c2cccc(OC)c2OC)C(=O)/C=C/c2cccc(OC)c2OC)cc(Br)c1O | 200 | 260 | 360 | 240 | 5530 |  |  | 220 |
| COc1cccc(C=C(C(=O)/C=C/c2cccc(OC)c2OC)C(=O)/C=C/c2cccc(OC)c2OC)c1OC | 320 | 590 | 520 | 230 | 2390 |  |  | 400 |
| COc1cccc(/C=C/C(=O)C(=Cc2cc(OC)c(OC)c(OC)c2)C(=O)/C=C/c2cccc(OC)c2OC)c1OC | 230 | 650 | 840 | 220 | 1320 |  |  | 400 |
| COc1ccc(OC)c(/C=C/C(=O)C(=Cc2cc(OC)c(O)c(OC)c2)C(=O)/C=C/c2cc(OC)ccc2OC)c1 | 190 | 500 | 430 | 210 | 950 |  |  | 450 |
| COc1ccc(OC)c(/C=C/C(=O)C(=Cc2ccc(OC)c(OC)c2)C(=O)/C=C/c2cc(OC)ccc2OC)c1 | 400 | 560 | 850 | 260 | 14400 |  |  | 550 |
| COc1ccc(/C=C/C(=O)/C=C(O)/C=C/c2ccc(OC)cc2OC)c(OC)c1 | 44700 | > 50000 | > 50000 | 10400 | > 50000 |  |  | > 50000 |

More lines, in order of falling IC50 (A549), values ahead:

| IC50 (A549) [nM] | IC50 (SW480) [nM] | IC50 (MCF7) [nM] | IC50 (HepG2) [nM] | IC50 [2] [nM] | IC50 [3] [nM] | inhibition [4] | SMILES | IC50 [1] [nM] |
| --- | --- | --- | --- | --- | --- | --- | --- | --- |
| 16300 | 15600 | > 50000 | 5560 | > 50000 |  |  | COc1ccc(OC)c(/C=C/C(=O)/C=C(O)/C=C/c2cc(OC)ccc2OC)c1 | 14700 |
| 11500 | 12000 | > 50000 | 12900 | > 50000 |  |  | COc1cccc(/C=C/C(=O)/C=C(O)/C=C/c2cccc(OC)c2OC)c1OC | 12800 |
| 1060 | 1950 | 3180 | 810 | > 50000 |  |  | COc1cc(OC)c(/C=C/C(=O)C(=Cc2ccc(O)c(F)c2)C(=O)/C=C/c2c(OC)cc(OC)cc2OC)c(OC)c1 | 1580 |
| 730 | 1450 | 1460 | 660 | > 50000 |  |  | COc1cc(OC)c(/C=C/C(=O)C(=Cc2cc(Br)c(O)c(OC)c2)C(=O)/C=C/c2c(OC)cc(OC)cc2OC)c(OC)c1 | 1320 |
| 390 | 1120 | 990 | 470 | 1780 |  |  | COc1ccc(OC)c(/C=C/C(=O)C(=Cc2ccc(OC)c(O)c2)C(=O)/C=C/c2cc(OC)ccc2OC)c1 | 730 |
| 380 | 1370 | 1600 | 390 | 12300 | 1660 |  | COc1ccc(/C=C/C(=O)C(=Cc2ccc(OC)c(O)c2)C(=O)/C=C/c2ccc(OC)cc2OC)c(OC)c1 | 760 |
| 340 | 1040 | 1830 | 580 | 1720 |  |  | COc1cccc(/C=C/C(=O)C(=Cc2ccc(F)cc2)C(=O)/C=C/c2cccc(OC)c2OC)c1OC | 610 |
| 300 | 850 | 970 | 320 | 3930 |  |  | COc1ccc(/C=C/C(=O)C(=Cc2cc(OC)c(O)c(OC)c2)C(=O)/C=C/c2ccc(OC)cc2OC)c(OC)c1 | 850 |
| 260 | 560 | 380 | 240 | 1630 |  |  | COc1cccc(/C=C/C(=O)C(=Cc2ccc(OC)c(OC)c2OC)C(=O)/C=C/c2cccc(OC)c2OC)c1OC | 410 |
| 220 | 490 | 580 | 280 | 4190 | 5020 |  | COc1ccc(OC)c(/C=C/C(=O)C(=Cc2cc(Br)c(O)c(OC)c2)C(=O)/C=C/c2cc(OC)ccc2OC)c1 | 420 |
| 220 | 510 | 460 | 220 | 3010 |  |  | COc1ccc(OC)c(/C=C/C(=O)C(=Cc2ccc(O)c(F)c2)C(=O)/C=C/c2cc(OC)ccc2OC)c1 | 380 |
